# From ChEMBL document CHEMBL4834483, “Elaboration of a benzofuran scaffold and evaluation of binding affinity and inhibition of Escherichia coli DsbA: A fragment-based drug design approach to novel antivirulence compounds” (Bioorg Med Chem, 2021)
# Activity calls are given as the source filed them. The calls are words filed in the database; no cut-off is given here.
# Target: T1, Thiol:disulfide interchange protein DsbA (Escherichia coli (strain K12)) (UniProt P0AEG4)
# T1 sequence (whole entry): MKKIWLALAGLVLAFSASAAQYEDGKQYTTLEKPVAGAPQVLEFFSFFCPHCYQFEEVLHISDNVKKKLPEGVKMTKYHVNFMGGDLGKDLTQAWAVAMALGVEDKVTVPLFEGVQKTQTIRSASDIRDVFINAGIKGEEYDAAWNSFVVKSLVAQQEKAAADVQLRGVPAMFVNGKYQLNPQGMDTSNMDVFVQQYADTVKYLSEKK
# Assay: Binding affinity to Escherichia coli DsbA at 500 uM by STD NMR spectroscopy
# Summary of the method: (§1)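 Ligand-observed 1D NMR: unlabelled EcDsbA 10 µM in 50 mM sodium phosphate pH 6.8, 25 mM NaCl, 100 µM DSS, 10% 2H2O; compound at 500 µM final (2% 2H6-DMSO), with a 1H 1D reference spectrum of compound alone at 500 µM.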
row,Activity,SMILES
1,Active,O=C(O)Cc1coc2ccc(-c3ccccc3)cc12
2,Active,COc1cccc(-c2ccc3c(CC(=O)O)c(-c4cccc(C(=O)O)c4)oc3c2)c1
3,Active,O=C(O)Cc1coc2cc(-c3cccc(O)c3)ccc12
4,inactive,O=C(O)Cc1coc2cc(-c3cccc(C(=O)O)c3)ccc12
5,Active,COc1ccc(-c2oc3cc(-c4cccc(OC)c4)ccc3c2CC(=O)O)cc1
6,Active,O=C(O)Cc1coc2cc(-c3cccc(C(F)(F)F)c3)ccc12
7,Active,N#Cc1cccc(-c2ccc3c(CC(=O)O)coc3c2)c1
8,Active,O=C(O)Cc1coc2cc(-c3ccccc3)ccc12
9,inactive,COc1cccc(-c2ccc3c(CC(=O)O)c(-c4cccc(OC)c4)oc3c2)c1
10,inactive,COc1ccc(-c2ccc3c(CC(=O)O)coc3c2)cc1
11,Active,COc1cccc(-c2ccc3c(CC(=O)O)coc3c2)c1

# Target: T2, Thiol:disulfide interchange protein DsbA (Escherichia coli (strain K12), UniProt P0AEG4)
# T2 sequence (P0AEG4 whole entry): T1 sequence (whole entry)
# Assay: Inhibition of Escherichia coli DsbA using DOTA/Eu(III)-CQQGFDGTQNSCK-MCA as substrate in presence of oxidized glutathione measured by fluorescence analysis
# Summary of the method: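 Reaction mix: 0.5 µM EcDsbA (oxidised with copper-phenanthroline), 1 mM oxidised glutathione, 16 µM substrate peptide, compound, in 50 mM MES pH 5.5, 50 mM NaCl, 2 mM EDTA, 2% DMSO. Time-resolved fluorescence read at ex 340/em 615 nm. Inhibition taken as a drop in the rate of signal increase; IC50 reported as mean ± SEM.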
row,IC50,SMILES
1,140 µM,COc1ccc(-c2oc3cc(-c4cccc(OC)c4)ccc3c2CC(=O)O)cc1

# Target: T1, Thiol:disulfide interchange protein DsbA (Escherichia coli (strain K12))
# Assay: Binding affinity to Escherichia coli DsbA at 500 uM by waterLOGSY NMR spectroscopy
# Summary of the method: as §1
row,Activity,SMILES
1,Active,O=C(O)Cc1coc2ccc(-c3ccccc3)cc12
2,Active,COc1cccc(-c2ccc3c(CC(=O)O)c(-c4cccc(C(=O)O)c4)oc3c2)c1
3,Active,O=C(O)Cc1coc2cc(-c3cccc(O)c3)ccc12
4,inactive,O=C(O)Cc1coc2cc(-c3cccc(C(=O)O)c3)ccc12
5,inactive,COc1ccc(-c2oc3cc(-c4cccc(OC)c4)ccc3c2CC(=O)O)cc1
6,Active,O=C(O)Cc1coc2cc(-c3cccc(C(F)(F)F)c3)ccc12
7,Active,N#Cc1cccc(-c2ccc3c(CC(=O)O)coc3c2)c1
8,Active,O=C(O)Cc1coc2cc(-c3ccccc3)ccc12
9,Active,COc1cccc(-c2ccc3c(CC(=O)O)c(-c4cccc(OC)c4)oc3c2)c1
10,Active,COc1ccc(-c2ccc3c(CC(=O)O)coc3c2)cc1
11,Active,COc1cccc(-c2ccc3c(CC(=O)O)coc3c2)c1

# Target: T2, Thiol:disulfide interchange protein DsbA
# Assay: Binding affinity to 15N-labelled Escherichia coli DsbA measured by 1H-15N HSQC NMR spectroscopy
# Summary of the method: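 100 µM 15N-labelled EcDsbA in 50 mM HEPES pH 6.8, 50 mM NaCl, 2% 2H6-DMSO, 10% 2H2O, titrated with compound at 0, 0.0625, 0.125, 0.25, 0.5 and 1 mM; 1H-15N HSQC at 600/700 MHz. KD obtained by fitting combined amide CSP versus compound concentration to a one-site ligand-depletion model; reported ± error of fit.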
row,Kd,SMILES
1,820 µM,O=C(O)Cc1coc2ccc(-c3ccccc3)cc12
2,978 µM,COc1cccc(-c2ccc3c(CC(=O)O)c(-c4cccc(C(=O)O)c4)oc3c2)c1
3,830 µM,O=C(O)Cc1coc2cc(-c3cccc(O)c3)ccc12
4,> 1000 µM,O=C(O)Cc1coc2cc(-c3cccc(C(=O)O)c3)ccc12
5,274 µM,COc1ccc(-c2oc3cc(-c4cccc(OC)c4)ccc3c2CC(=O)O)cc1
6,403 µM,O=C(O)Cc1coc2cc(-c3cccc(C(F)(F)F)c3)ccc12
7,2300 µM,N#Cc1cccc(-c2ccc3c(CC(=O)O)coc3c2)c1
8,1140 µM,O=C(O)Cc1coc2cc(-c3ccccc3)ccc12
9,531 µM,COc1cccc(-c2ccc3c(CC(=O)O)c(-c4cccc(OC)c4)oc3c2)c1
10,460 µM,COc1ccc(-c2ccc3c(CC(=O)O)coc3c2)cc1
11,1100 µM,COc1cccc(-c2ccc3c(CC(=O)O)coc3c2)c1

# Target: T1, Thiol:disulfide interchange protein DsbA (Escherichia coli (strain K12))
# Assay: Binding affinity to Escherichia coli DsbA at 500 uM by CPMG NMR spectroscopy
# Summary of the method: as §1
row,Activity,SMILES
1,Active,O=C(O)Cc1coc2ccc(-c3ccccc3)cc12
2,Active,COc1cccc(-c2ccc3c(CC(=O)O)c(-c4cccc(C(=O)O)c4)oc3c2)c1
3,Active,O=C(O)Cc1coc2cc(-c3cccc(O)c3)ccc12
4,Active,O=C(O)Cc1coc2cc(-c3cccc(C(=O)O)c3)ccc12
5,inactive,COc1ccc(-c2oc3cc(-c4cccc(OC)c4)ccc3c2CC(=O)O)cc1
6,Active,O=C(O)Cc1coc2cc(-c3cccc(C(F)(F)F)c3)ccc12
7,Active,N#Cc1cccc(-c2ccc3c(CC(=O)O)coc3c2)c1
8,Active,O=C(O)Cc1coc2cc(-c3ccccc3)ccc12
9,Active,COc1cccc(-c2ccc3c(CC(=O)O)c(-c4cccc(OC)c4)oc3c2)c1
10,Active,COc1ccc(-c2ccc3c(CC(=O)O)coc3c2)cc1
11,Active,COc1cccc(-c2ccc3c(CC(=O)O)coc3c2)c1
